Reference: paper PMC3215888 (Cancer Chemotherapy and Pharmacology, 2011)
Where two headings read alike, the source gives them in different places.

How the values were obtained:
[1] = system: SMS-KANR neuroblastoma cell line; test: DIMSCAN in vitro testing, 96 h; assay type: cell-based; conditions: for IC50: Neuroblastoma cell, 96 h
[2] = system: solid tumor xenograft models; test: Objective responses across the solid tumor xenograft panel; assay type: in vivo, mice; conditions: MTD 20.8 mg/kg
Method in brief: (§1)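 Female CB17 scid mice bearing subcutaneous tumors, 10 per group. Dosed by oral gavage twice daily, 5 days weekly for 6 weeks, at 20.8, 10.4, 5.2 or 2.6 mg/kg, in 10% 2-hydroxypropyl-β-cyclodextrin/1% sodium bicarbonate. Event = quadrupled tumor volume; EFS by Kaplan–Meier, exact log-rank test. Per-mouse scores PD/SD/PR (≥50% regression)/CR (<0.10 cm3)/MCR; group median reported. PR, CR and MCR count as objective responses.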

[3] = system: SK-N-AS Neuroblastoma xenograft; assay type: in vivo, mice; conditions: 20.8 mg/kg
Method in brief: as §1

[4] = system: CHLA-9 Ewing sarcoma cell line; test: DIMSCAN in vitro testing, 96 h; assay type: cell-based; conditions: for IC50: 96 h
Method in brief: (§2)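 Neuroblastoma and Ewing sarcoma lines, STR-verified and maintained as in the originators' reports. Exposed for 96 h to test compound (DMSO stock diluted in medium) at 1 nM–10 μM. Viable cells quantified by fluorescein diacetate fluorescence with DIMSCAN digital image microscopy. Absolute IC50 = concentration giving 50% growth inhibition vs controls. Relative IC50 = concentration giving 50% of the maximum inhibitory effect.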

[5] = system: ALL-8 ALL T-cell xenograft; test: ALL xenograft; assay type: in vivo, mice
Method in brief: (§3)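 Female NOD/scid mice inoculated intravenously with leukemia cells, 8 per group. Test compound suspended in 10% 2-hydroxypropyl-β-cyclodextrin/1% sodium bicarbonate in water. Given by oral gavage twice daily, 5 days weekly for 3 weeks, at 20.8, 10.4, 5.2 or 2.6 mg/kg. Blood %hCD45 of leukocytes tracked; event = hCD45 reaching 25%. EFS by Kaplan–Meier, exact log-rank vs controls. Median group response from individual scores.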

[6] = system: NB-1382 Neuroblastoma xenograft; assay type: in vivo, mice; conditions: 20.8 mg/kg
Method in brief: as §1

[7] = system: Ewing sarcoma (n = 11) and neuroblastoma (n = 17) cell lines; test: DIMSCAN in vitro testing, 96 h, whole extended panel; assay type: cell-based
[8] = system: Aurora kinase A mutation (T217D); conditions: cited from earlier work
[9] = system: CHLA-122 neuroblastoma cell line; test: DIMSCAN in vitro testing, 96 h; assay type: cell-based; conditions: for IC50: Neuroblastoma cell, 96 h
Method in brief: as §2

Aurora kinase A = conditions: cited from earlier work
ALL xenograft models = test: Objective responses across the ALL xenograft panel; assay type: in vivo, mice
Method in brief: as §3

[10] = system: SMS-KAN neuroblastoma cell line; test: DIMSCAN in vitro testing, 96 h; assay type: cell-based
[11] = system: Rh65 ALV Rhabdomyosarcoma xenograft; assay type: in vivo, mice
Method in brief: as §1

[12] = system: CHLA-32 Ewing sarcoma cell line; test: DIMSCAN in vitro testing, 96 h; assay type: cell-based; conditions: for IC50: 96 h
Method in brief: as §2

[13] = system: A-673 Ewing sarcoma cell line; test: DIMSCAN in vitro testing, 96 h; assay type: cell-based; conditions: for IC50: Homo sapiens, A673, 96 h
Method in brief: as §2

[14] = system: COG-E-352 Ewing sarcoma cell line; test: DIMSCAN in vitro testing, 96 h; assay type: cell-based; conditions: for IC50: 96 h
Method in brief: as §2

[15] = system: CHLA-136 neuroblastoma cell line; test: DIMSCAN in vitro testing, 96 h; assay type: cell-based; conditions: for IC50: Neuroblastoma cell, 96 h
Method in brief: as §2

[16] = system: CHLA-56 Ewing sarcoma cell line; test: DIMSCAN in vitro testing, 96 h; assay type: cell-based
Method in brief: as §2

Compound: COc1cc(Nc2ncc3c(n2)-c2ccc(Cl)cc2C(c2c(F)cccc2OC)=NC3)ccc1C(=O)O [MLN8237]
- IC50 ([1]; read-out: Absolute IC50): 26 nM
- IC50 ([1]; read-out: Relative IC50): 23 nM
- Ymin ([1]; SMS-KANR, minimum T/C): 11.4%
- objective responses out of 9 models in the solid tumor panel [2]: 5
- EFS T/C [3]: 1.4
- EFS activity [3]: Low
- Estimate of median time to event [3]: 7.6 days
- Median group response [3]: PD1 (if the TGD value ≤1.5, that mouse was considered PD1)
- Response activity [3]: Low
- Tumor volume T/C [3]: 0.71
- Median RTV/hCD45 at end of study ([3]; RTV): >4
- IC50 ([4]; read-out: Absolute IC50): 18 nM
- IC50 ([4]; read-out: Relative IC50): 16 nM
- Ymin ([4]; CHLA-9, minimum T/C): 4.2%
- EFS T/C ([5]; 2.6 mg/kg): 1.8
- EFS activity ([5]; 2.6 mg/kg): Low
- Estimate of median time to event ([5]; 2.6 mg/kg): 23.0 days
- Median group response ([5]; 2.6 mg/kg): PD2 (if the TGD value >1.5, the mouse was considered PD2)
- Response activity ([5]; 2.6 mg/kg): Int
- Median RTV/hCD45 at end of study ([5]; 2.6 mg/kg): >25%
- EFS T/C ([5]; 5.2 mg/kg): 2.5
- EFS activity ([5]; 5.2 mg/kg): Int
- Estimate of median time to event ([5]; 5.2 mg/kg): 31.6 days
- Response activity ([5]; 5.2 mg/kg): High
- Median RTV/hCD45 at end of study ([5]; 5.2 mg/kg): >25%
- EFS T/C ([5]; 10.4 mg/kg): >3.3
- EFS activity ([5]; 10.4 mg/kg): Int
- Response activity ([5]; 10.4 mg/kg): High
- Median RTV/hCD45 at end of study ([5]; 10.4 mg/kg): 6.2%
- EFS T/C ([5]; 20.8 mg/kg): >3.3
- EFS activity ([5]; 20.8 mg/kg): High
- Median group response ([5]; 20.8 mg/kg): MCR
- Response activity ([5]; 20.8 mg/kg): High
- Median RTV/hCD45 at end of study ([5]; 20.8 mg/kg): 0.2%
- EFS T/C [6]: >1.7
- Median group response [6]: PD2 (if the TGD value >1.5, the mouse was considered PD2)
- Response activity [6]: Int
- Tumor volume T/C [6]: 0.31
- Median RTV/hCD45 at end of study ([6]; RTV): 2.1
- Ymin, maximum ([7]; maximum of 28 cell lines): 48.1%
- Ymin, median ([7]; median of 28 cell lines): 10.9%
- Ymin, minimum ([7]; minimum of 28 cell lines): 0.5%
- IC50 ([7]; read-out: Absolute IC50, maximum): 10000 nM
- IC50 ([7]; read-out: Absolute IC50, median): 37 nM
- IC50 ([7]; read-out: Absolute IC50, minimum): 10 nM
- IC50 ([7]; read-out: Relative IC50, maximum): 10000 nM
- IC50 ([7]; read-out: Relative IC50, median): 32 nM
- IC50 ([7]; read-out: Relative IC50, minimum): 9 nM
- inhibition of Aurora kinase A T217D mutant [8]: impervious
- Ymin ([9]; CHLA-122, minimum T/C): 0.6%
- IC50 ([9]; read-out: Absolute IC50): 19 nM
- IC50 ([9]; read-out: Relative IC50): 17 nM
- specificity for Aurora kinase A inhibition versus Aurora kinase B (Aurora kinase A): 200 fold
- ALL xenografts classified as objective responses (ALL xenograft models; 0.25MTD, three models): two out of three
- response in ALL models (ALL xenograft models; 0.5MTD, three models): CR in each of three ALL models
- ALL xenografts with objective responses, of 3 tested (ALL xenograft models; MTD 20.8 mg/kg): 3
- IC50 ([10]; read-out: Absolute IC50): 34 nM
- IC50 ([10]; read-out: Relative IC50): 32 nM
- EFS T/C ([11]; 2.6 mg/kg): 2.1
- EFS activity ([11]; 2.6 mg/kg): Int
- Estimate of median time to event ([11]; 2.6 mg/kg): 22.9 days
- Median group response ([11]; 2.6 mg/kg): PD2 (if the TGD value >1.5, the mouse was considered PD2)
- Response activity ([11]; 2.6 mg/kg): Int
- Tumor volume T/C ([11]; 2.6 mg/kg): 0.31
- Median RTV/hCD45 at end of study ([11]; 2.6 mg/kg): >4
- EFS T/C ([11]; 5.2 mg/kg): 3.7
- EFS activity ([11]; 5.2 mg/kg): Int
- Estimate of median time to event ([11]; 5.2 mg/kg): 39.3 days
- Median group response ([11]; 5.2 mg/kg): PD2 (if the TGD value >1.5, the mouse was considered PD2)
- Response activity ([11]; 5.2 mg/kg): Int
- Tumor volume T/C ([11]; 5.2 mg/kg): 0.19
- Median RTV/hCD45 at end of study ([11]; 5.2 mg/kg): >4
- EFS T/C ([11]; 10.4 mg/kg): >3.9
- EFS activity ([11]; 10.4 mg/kg): Int
- Median group response ([11]; 10.4 mg/kg): PD2 (if the TGD value >1.5, the mouse was considered PD2)
- Response activity ([11]; 10.4 mg/kg): Int
- Tumor volume T/C ([11]; 10.4 mg/kg): 0.11
- Median RTV/hCD45 at end of study ([11]; 10.4 mg/kg): 3.2
- EFS T/C ([11]; 20.8 mg/kg): >3.9
- EFS activity ([11]; 20.8 mg/kg): High
- Median group response ([11]; 20.8 mg/kg): MCR
- Response activity ([11]; 20.8 mg/kg): High
- Tumor volume T/C ([11]; 20.8 mg/kg): 0.01
- Median RTV/hCD45 at end of study ([11]; 20.8 mg/kg): 0.0
- IC50 ([12]; read-out: Absolute IC50): 136 nM
- IC50 ([12]; read-out: Relative IC50): 92 nM
- Ymin ([12]; CHLA-32, minimum T/C): 13.1%
- Ymin ([13]; A-673, minimum T/C): 13.1%
- IC50 ([13]; read-out: Absolute IC50): 32 nM
- IC50 ([13]; read-out: Relative IC50): 30 nM
- IC50 ([14]; read-out: Absolute IC50): 43 nM
- IC50 ([14]; read-out: Relative IC50): 35 nM
- Ymin ([14]; COG-E-352, minimum T/C): 11.4%
- Ymin ([15]; CHLA-136, minimum T/C): 10.4%
- IC50 ([15]; read-out: Absolute IC50): 39 nM
- IC50 ([15]; read-out: Relative IC50): 36 nM
- IC50 ([16]; 96 h): > 10000 nM
- Ymin ([16]; CHLA-56, minimum T/C): 48.1%
